Experimental data as given in ChEMBL document CHEMBL4840308, “Design and synthesis of Mannich base-type derivatives containing imidazole and benzimidazole as lead compounds for drug discovery in Chagas Disease” (Eur J Med Chem, 2021).
The source made the active and inactive calls. No cut-off for these calls is given here.

Legend:
[1] = Selectivity index, ratio of IC50 for cytotoxicity against golden hamster BSR cells to IC50 for antiprotozoal activity against Trypanosoma cruzi epimastigotes; assay type: toxicity, cell-based; settings: read-out: Selectivity Index
Method in brief: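 Selectivity index as ratio of BSR cell IC50 to epimastigote IC50, both from 72 h Alamar Blue assays.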

[2] = Selectivity index, ratio of cytotoxicity against golden hamster BSR cells to IC50 for antitrypanosomal activity against Trypanosoma cruzi amastigotes infected in BSR cells; assay type: toxicity, cell-based; settings: read-out: Selectivity Index
Method in brief: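 Selectivity index as ratio of BSR cell IC50 to intracellular amastigote IC50 (72 h fluorescence read-out).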

[3] = Cytotoxicity against golden hamster BSR cells assessed as reduction in cell viability incubated for 72 hrs followed by alamar blue addition further incubated for 6 hrs; assay type: cell-based; settings: Mesocricetus auratus
Method in brief: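 BSR (BHK-21 subclone) cells, 5 x 10^4/well in DMEM with 5% FBS, adhered 6 h at 37 C, 5% CO2, then given 8-point 2:1 drug dilutions for 72 h; Alamar Blue added for 6 h, absorbance 540 nm; IC50 from sigmoidal variable-slope fit; triplicates, three independent experiments.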

Trypanosoma cruzi [4] = assay: Antitrypanosomal activity against Trypanosoma cruzi trypomastigotes assessed as inhibition of cellular invasion incubated for 6 hrs in high-glucose DMEM medium followed by compound washout further infected in BSR cells measured after 72 hrs by fluorescence based analysis; assay type: functional, organism-based
Method in brief: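 Tissue-culture trypomastigotes exposed to drug dilutions 6 h at 37 C in high-glucose DMEM with 10% FBS, washed 3x PBS, used to infect BSR cells overnight; non-internalised parasites washed off, 1% FBS medium, infection run 72 h further; amastigote fluorescence (ex 488/em 525 nm) read; IC50 for invasion reduction by curve interpolation.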

Trypanosoma cruzi [5] = assay: Antitrypanosomal activity against Trypanosoma cruzi amastigotes infected in BSR cells assessed as inhibition of replication of intracellular amastigotes incubated for 72 hrs by fluorescence based analysis; assay type: functional, organism-based
Method in brief: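 BSR cells (5 x 10^4/well) attached 6 h, infected overnight with CL-Luc:Neon tissue-culture trypomastigotes at MOI 10, washed 3x PBS, then drug in DMEM with 1% FBS for 72 h; fixed in 4% paraformaldehyde 30 min, fluorescence read ex 488/em 525 nm; IC50 by curve interpolation; triplicates, three experiments.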

[6] = Selectivity index, ratio of cytotoxicity against golden hamster BSR cells to IC50 for antitrypanosomal activity against Trypanosoma cruzi trypomastigotes; assay type: toxicity, cell-based; settings: read-out: Selectivity Index
Method in brief: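 Selectivity index as ratio of BSR cell IC50 to trypomastigote invasion IC50 (6 h pre-exposure, fluorescence read-out).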

Trypanosoma cruzi [7] = assay: Trypanocidal activity against Trypanosoma cruzi CL-Luc-Neon amastigotes infected in BSR cells assessed as inhibition of parasite growth at 10 times IC50 incubated for 20 days measured after 10 days of compound wash out by epifluorescence microscopy analysis; assay type: functional, organism-based; settings: time 20.0 day
Method in brief: (§1)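 BSR cells on 8-well slides or 24-well plates infected with CL-Luc:Neon trypomastigotes as in the amastigote assay, then exposed to 10 or 20 x IC50 for 10 or 20 days, compound renewed every 4 days; after removal, followed up to 30 days by light and fluorescence microscopy at 37 C, 5% CO2; three wells per treatment, 30 captures per timepoint; relapse day recorded.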

Trypanosoma cruzi [8] = assay: Antiprotozoal activity against Trypanosoma cruzi epimastigotes assessed as inhibition of parasite growth incubated for 72 hrs followed by alamar blue addition further incubated for 24 hrs; assay type: functional, organism-based
Method in brief: (§2)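 CL-Luc:Neon epimastigotes, 2.5 x 10^5/well in RPMI-1640, exposed 72 h at 27 C to 8-point 2:1 serial dilutions (DMSO <0.5% final); Alamar Blue […] added, 24 h further, read at 540 nm; IC50 interpolated from sigmoidal variable-slope fit; triplicates, three independent experiments.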

Trypanosoma cruzi [9] = assay: Trypanocidal activity against Trypanosoma cruzi CL-Luc-Neon amastigotes infected in BSR cells assessed as inhibition of parasite growth at 10 times IC50 incubated for 10 days measured after 10 days of compound wash out by epifluorescence microscopy analysis; assay type: functional, organism-based; settings: time 10.0 day; method in brief: as §1
Trypanosoma cruzi [10] = assay: Trypanocidal activity against Trypanosoma cruzi trypomastigotes assessed as fold decrease in benznidazole IC50 by alamar blue staining based fluorescence analysis relative to control; assay type: functional
Method in brief: (§3)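 Benznidazole IC50 redetermined by Alamar Blue or fluorescence read-outs under each stage's standard seeding conditions in the presence of the partner drug at its IC50; combination index by isobologram method (Ci <1 synergy, =1 additive, >1 antagonism); triplicate per plate, repeated at least twice.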

Trypanosoma cruzi [11] = assay: Trypanocidal activity against Trypanosoma cruzi epimastigotes assessed as fold decrease in benznidazole IC50 by alamar blue staining based fluorescence analysis relative to control; assay type: functional; set-up: scale not given: the % may be the effect or the level left; method in brief: as §3
Trypanosoma cruzi [12] = assay: Antiprotozoal activity against Trypanosoma cruzi epimastigotes assessed as decrease in parasitemia by measuring change in fluorescence intensity at >2.5 uM measured after 3 days by flourescence based analysis; assay type: functional, organism-based; settings: dose microM >2.5, time 3.0 day
Trypanosoma cruzi [13] = assay: Antitrypanosomal activity against Trypanosoma cruzi trymastigotes assessed as blockage of trypomastigote infectivity at >50 uM incubated for 6 hrs followed by compound washout further infected in BSR cells for 18 hrs measured after 120 hrs post infection by inverted fluorescence microscope analysis; assay type: functional, organism-based; settings: dose microM >50, time 6.0 hrs
Method in brief: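 Trypomastigotes held 6 h in serial drug concentrations, washed 3x PBS, then infect BSR cells at 10:1 trypomastigote:cell for 18 h; at 120 h post-infection, amastigote replication inspected by inverted epifluorescence microscopy (30 images per treatment, DAPI-stained host nuclei) to find the concentration preventing productive infection.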

Trypanosoma cruzi [14] = assay: Synergistic trypanocidal activity against Trypanosoma cruzi epimastigotes assessed as combination index at IC50 in presence of benznidazole by alamar blue staining based fluorescence analysis; assay type: functional; method in brief: as §3
Trypanosoma cruzi [15] = assay: Trypanocidal activity against Trypanosoma cruzi trypomastigotes assessed as inhibition of parasite growth by alamar blue staining based fluorescence analysis; assay type: functional, organism-based
[16] = Genotoxicity in human TK6 cells assessed as decrease in cell proliferation at 40 uM incubated for 3 hrs by comet assay relative to control; assay type: cell-based; set-up: scale not given: the % may be the effect or the level left; settings: tk6, 3 h
Method in brief: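 TK-6 cells (6 x 10^5 in 1 mL RPMI 1640 with 10% FBS) treated 3 h, washed, cultured 48 h at 37 C, 5% CO2 with agitation, counted at 24 and 48 h; relative suspension growth = TSG treated/TSG control as percentage; three independent experiments.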

Trypanosoma cruzi [17] = assay: Trypanocidal activity against Trypanosoma cruzi amastigotes assessed as inhibition of parasite growth by alamar blue staining based fluorescence analysis; assay type: functional, organism-based
Trypanosoma cruzi [18] = assay: Synergistic trypanocidal activity against Trypanosoma cruzi amastigotes assessed as combination index at IC50 in presence of benznidazole by alamar blue staining based fluorescence analysis; assay type: functional; method in brief: as §3
Trypanosoma cruzi [19] = assay: Trypanocidal activity against Trypanosoma cruzi CL-Luc-Neon amastigotes infected in BSR cells assessed as inhibition of parasite growth at 20 times IC50 incubated for 20 days measured after 10 days of compound wash out by epifluorescence microscopy analysis; assay type: functional, organism-based; settings: time 20.0 day; method in brief: as §1
Trypanosoma cruzi [20] = assay: Trypanocidal activity against Trypanosoma cruzi epimastigotes assessed as inhibition of parasite growth by alamar blue staining based fluorescence analysis; assay type: functional, organism-based; method in brief: as §2
Trypanosoma cruzi [21] = assay: Trypanocidal activity against Trypanosoma cruzi CL-Luc-Neon amastigotes infected in BSR cells assessed as inhibition of parasite growth at 20 times IC50 incubated for 20 days measured after 30 days of compound wash out by epifluorescence microscopy analysis; assay type: functional, organism-based; settings: time 20.0 day; method in brief: as §1
Trypanosoma cruzi [22] = assay: Synergistic trypanocidal activity against Trypanosoma cruzi trypomastigotes assessed as combination index at IC50 in presence of benznidazole by alamar blue staining based fluorescence analysis; assay type: functional; method in brief: as §3
[23] = Genotoxicity in human TK6 cells assessed as decrease in cell proliferation at 20 uM incubated for 3 hrs by comet assay; assay type: cell-based; settings: tk6, 3 h
Method in brief: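 TK-6 human lymphoblastoid cells (6 x 10^5 in 1 mL culture medium) exposed 3 h, washed three times, then grown 48 h in fresh medium at 37 C, 5% CO2 with agitation, and counted at 24 h (to adjust density) and at 48 h. Relative suspension growth is total suspension growth (48 h count / pre-treatment count) as % of untreated control. Triplicates, three independent experiments.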

Trypanosoma cruzi [24] = assay: Antitrypanosomal activity against Trypanosoma cruzi trymastigotes assessed as blockage of trypomastigote infectivity at >100 uM incubated for 6 hrs followed by compound washout further infected in BSR cells for 18 hrs measured after 5 days post infection by inverted fluorescence microscope analysis; settings: dose microM >100, time 6.0 hrs

Structure (SMILES)	selectivity ratio [1]	selectivity ratio [2]	IC50 [3] [µM]	IC50 (Trypanosoma cruzi [4]) [µM]	IC50 (Trypanosoma cruzi [5]) [µM]	selectivity ratio [6]	IC50 (Trypanosoma cruzi [8]) [µM]	also measured
O=C(CCn1ccnc1)c1ccc(F)c2ccccc12	10	12	72.2	16.6	6.1	4	7.4	Activity (Trypanosoma cruzi [7]): inactive; Activity (Trypanosoma cruzi [9]): inactive
COc1ccc(C(=O)CCn2ccnc2[N+](=O)[O-])cc1	43	28	84.7	9.1	3.3	9	2.2	fold change (FC) (Trypanosoma cruzi [10]): 4; Activity (Trypanosoma cruzi [11]): 70%; Activity (Trypanosoma cruzi [12]): Active; Activity (Trypanosoma cruzi [13]): Active; CI (Trypanosoma cruzi [14]): 0.33; IC50 (Trypanosoma cruzi [15]): 5.4 µM; Activity [16]: 45%; IC50 (Trypanosoma cruzi [17]): 0.4 µM; CI (Trypanosoma cruzi [18]): 0.81; Activity (Trypanosoma cruzi [19]): Active; IC50 (Trypanosoma cruzi [20]): 1.2 µM; Activity (Trypanosoma cruzi [21]): Active; CI (Trypanosoma cruzi [22]): 0.21
O=C(CCn1ccnc1)c1ccc(Cl)c(F)c1	6	–	135	–	–	–	23.3	–
O=C(CCn1ccnc1)c1cccc([N+](=O)[O-])c1	8	15	177	23	12.2	8	21.6	Activity (Trypanosoma cruzi [7]): inactive; Activity (Trypanosoma cruzi [9]): inactive
COc1cc(OC)cc(C(=O)CCn2cnc3ccccc32)c1	6	–	70.1	–	–	–	11.1	–
O=C(CCn1cnc2ccccc21)C12CC3CC(CC(C3)C1)C2	3	–	67.6	–	–	–	24.8	–
COS(C)(=O)=O [METHANESULFONIC ACID METHYL ESTER]	–	–	–	–	–	–	–	Activity [23]: Toxic
O=C(CCn1ccnc1)c1ccc([N+](=O)[O-])cc1	7	10	93.9	–	9.1	–	12.9	–
O=C(Cn1ccnc1[N+](=O)[O-])NCc1ccccc1 [BENZNIDAZOLE]	67	504	267	22.4	0.5	12	–	Activity (Trypanosoma cruzi [24]): inactive; Activity (Trypanosoma cruzi [12]): Active; Activity (Trypanosoma cruzi [19]): Active; Activity (Trypanosoma cruzi [21]): Active
Cc1ccccc1C(=O)CCn1ccnc1	7	–	145	–	–	–	21.4	–
